Most compounds without a hit are left out; they make up all but 2% or so of the library.
HSP90 refold inh = blocks HSP90-mediated luciferase refolding in reticulocyte lysate. actives 0.91% (n = 290,000). Rabbit reticulocyte lysate, luciferase refolding luminescence, 3 h. inhibition, % at 5.6 µM. AID 1789;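 active means inhibition above the screen-wide mean plus 3 SD, computed separately per campaign, cut at about 16% in these data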;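 further: 0% = DMSO wells and 100% = 60 µM geldanamycin wells; inhibitors lower the luminescence because luciferase stays unfolded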
STAT3 inh-1 = reduces IL-6 driven STAT3 reporter signal. U3A cells, IL-6 STAT3-luciferase reporter, luminescence; host cell line lacks STAT1. inhibition, % at 5.5 µM. actives 0.89% (n = 190,000). AID 862;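 active means inhibition above the mean inhibition across all screened compounds plus 3 SD, cut at about 44% in these data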;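 further: 0% = DMSO only wells and 100% = 100 µM nifuroxazide control wells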
STAT3 act = activators of IL-6 induced STAT3 signaling; U3A cells, IL-6 STAT3-luciferase reporter, luminescence; 100% = signal with IL-6 EC80 alone; activation (% of control), % at 5.6 µM; actives 0.91% (n = 190,000); AID 871;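 active means activation above the screen-wide mean of compound activation plus 3 SD, cut at about 130% in these data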;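 further: 0% = background luminescence of wells with medium and substrate only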
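Material: human U3A cells carrying STAT3-luciferase construct. Measured by: reporter luminescence signal. Timing: compound 1 h, then IL-6 6 h at 37 °C.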
STAT1 blocker = inhibitors of IFN-gamma induced STAT1 signaling. inhibition, % at 5.5 µM. NIH 3T3 STAT1-luciferase reporter, luminescence. AID 920. actives 0.35% (n = 200,000);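 active means inhibition above a set limit, the mean inhibition across all tested compounds plus 3 SD, cut at about 34% in these data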;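 further: 0% = IFN-gamma with DMSO and 100% = IFN-gamma with 300 µM nifuroxazide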
STAT3 inh-2 = STAT3 inhibition, confirmation assay; shares compounds with STAT3 inh-1; U3A cells, IL-6 STAT3 luciferase reporter, luminescence; cell line lacks STAT1; inhibition, % at 5.7 µM; actives 45% (n = 1,200);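 active means inhibition above the hit cutoff computed for the primary STAT3 screen, cut at about 44% in these data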;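 further: 0% = IL-6 plus DMSO and 100% = IL-6 plus nifuroxazide control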
NFkB inh 2 = inhibits NF-kappaB, counter-screen to STAT3 inhibitors; shares compounds with STAT3 inh-1; inhibition, % at 5.7 µM; HEK293T NF-kB luciferase reporter, TNF-alpha induced; actives 36% (n = 1,200);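 active means inhibition above the mean of solvent-only control wells plus 3 SD, cutoff set per campaign, cut at about 13% in these data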;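 further: 0% = TNF-alpha with DMSO and 100% = TNF-alpha with MG high control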
STAT1 inh 2 = STAT1 inhibition in STAT3 inhibitor counter-screen | inhibition, % at 5.7 µM | actives 27% (n = 1,200) | shares compounds with STAT3 inh-1 | AID 1317 | NIH 3T3 STAT1-luciferase reporter, IFN-gamma induced, luminescence;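 active means inhibition above the mean plus 3 SD of solvent-only control wells, limit set per screening run, cut at about 16% in these data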;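 further: 0% = DMSO with IFN-gamma and 100% = nifuroxazide control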
An asterisk follows results filed as active; / = not tested or not shown.

SMILES	HSP90 refold inh	STAT3 inh-1	STAT3 act	STAT1 blocker	STAT3 inh-2	NFkB inh 2	STAT1 inh 2
CC(C)c1ccc(NC(=O)C2CCCCC2C(=O)O)cc1 (configuration not stated)	-4.8	49.7*	62.0	2.0	14.2	1.8	0.5
CCc1nnc(NC(=O)Cc2ccc(Br)cc2)s1	2.5	15.6	93.0	-1.5	/	/	/
O=C(COc1ccc(Cl)cc1)Nc1ccc(N2CCN(C(=O)c3ccco3)CC2)cc1	-1.5	60.7*	55.8	14.5	40.4	4.8	7.9
CC1CCN(S(=O)(=O)c2ccc3c(c2)N(CC(=O)NCCCN2CCCCC2)C(=O)CS3)CC1	0.5	/	/	/	/	/	/
COc1ccc(N(C(=O)CCl)C(C(=O)NCCc2ccccc2)c2cccs2)cc1 (configuration not stated)	5.7	62.0*	47.4	24.3	92.4*	-2.4	20.9*
COc1cccc(CC2(CO)CCCN(Cc3ccc(C)s3)C2)c1 (configuration not stated)	-4.1	-0.1	111.2	-0.5	/	/	/
Cc1cc(C(=O)CN2C(=O)c3ccccc3S2(=O)=O)c(C)n1-c1ccccc1	16.4*	58.6*	51.1	-4.0	78.0*	15.8*	58.4*
Cc1cc(C)cc(C(=O)NC(CC(N)=O)c2ccc(N3CCCCCC3)c([N+](=O)[O-])c2)c1 (configuration not stated)	1.4	/	/	/	/	/	/
CN(C)c1ccc(C=Nc2ccccc2C(N)=O)cc1	10.5	45.4*	63.1	-38.1	31.1	8.6	-44.5
Clc1ccc(-c2cn3nc4c(nc3n2)CCCC4)cc1	7.9	51.3*	60.1	-14.1	42.2	-11.5	-77.9
Cc1[nH]c2ccccc2c1/C=N/NC(=O)CCC(=O)Nc1ccccc1	-0.8	-14.2	115.3	-2.7	/	/	/
COC(=O)/C(=N\OCc1ccc(C#N)cc1)c1c(C)nn(C)c1C	-0.4	/	/	/	/	/	/
CCc1nnc(NC(=O)c2ccc(OC)cc2)s1	14.9	57.3*	54.5	9.8	32.5	-15.5	-55.7
O=C(N/N=C/c1ccc2ncccc2c1)c1ccco1	31.1*	67.4*	46.8	28.1	32.1	7.7	-41.9
CCN(CC)S(=O)(=O)c1ccc(C(=O)Nc2ccc(Cc3ccncc3)cc2)cc1	-3.3	64.5*	49.0	22.3	61.2*	15.6*	16.5*
CCc1ccc(S(=O)(=O)Nc2c(C)n(C)n(-c3ccccc3)c2=O)cc1	0.2	/	/	/	/	/	/
CCOc1ccc(NC(=O)N2CCN(c3nc4ccccc4s3)CC2)cc1	-0.2	54.8*	56.6	25.0	39.4	3.3	16.7*
COc1cccc(N(CC(=O)NC2CCCCC2)C(=O)CCC(=O)Nc2nccs2)c1	0.2	/	/	/	/	/	/
C=CCN=c1scc(-c2ccc3c(c2)NC(=O)CO3)n1/N=C(\C)c1ccccn1	3.0	75.3*	39.2	20.7	74.4*	18.3*	22.0*
COc1ccc(-c2noc(-c3ccc4c(c3)OCO4)n2)cc1	-3.3	17.3	88.2	-23.8	/	/	/
Cc1oc2cc(O)ccc2c(=O)c1Oc1ccccc1	-0.9	5.3	97.8	1.0	/	/	/
CC(C)[C@H](NC(=O)[C@@H]1Cc2c([nH]c3ccccc23)C2c3ccccc3C(=O)N21)C(=O)NCC1CCCO1 (some centres not stated)	0.5	/	/	/	/	/	/
Clc1ccc(CSc2nnc(Cn3cnc4ccccc43)o2)cc1	1.7	63.3*	48.2	12.2	45.1*	11.9	8.0
O=C(c1cc2c([nH]c1=O)CCCC2)N1CCc2c([nH]c3ccccc23)C1c1ccccc1F (configuration not stated)	0.6	-26.6	130.2	7.7	/	/	/
Cc1ccccc1Nc1nc(N)c2ccccc2n1	18.4*	61.1*	52.3	-8.4	17.6	-27.1	-70.0
SMILES	HSP90 refold inh	STAT3 inh-1	STAT3 act	STAT1 blocker	STAT3 inh-2	NFkB inh 2	STAT1 inh 2
COc1ccc(CCC(=O)NCC2CCCCC2)cc1OC	-1.4	/	/	/	/	/	/
Cc1ccccc1OCCCCn1cnc2ccccc21	0.0	60.6*	49.9	9.2	52.0*	11.7	13.8
Cc1nn2cc(-c3ccccc3)nc2s1	7.0	52.2*	57.9	-48.6	11.9	-32.1	-97.8
CCCSc1nnc(CNS(=O)(=O)c2ccc(C)cc2)n1C	-2.7	/	/	/	/	/	/
O=C(/C(=C/c1cccnc1)n1ccnc1)c1ccc(Cl)cc1Cl	1.8	/	/	/	/	/	/
Cc1cc(C(=O)COC(=O)c2n[nH]c3ccccc23)c(C)n1C	-0.3	52.6*	57.6	-32.8	6.1	-13.9	-83.0
C=CCNc1nc2c(c(=O)n(C)c(=O)n2C)n1CCCCCC	-0.9	54.4*	54.6	28.1	64.3*	14.9*	29.7*
Cc1cc(/C=N/n2cnnc2)c(C)n1-c1ccc(OCc2ccc(Cl)cc2)cc1	5.7	77.1*	36.8	19.3	60.6*	17.5*	15.4
N#C/C(=C(/O)COC(=O)c1ccc(Cl)c(S(=O)(=O)N2CCOCC2)c1)c1nc2ccccc2[nH]1	-5.0	3.5	97.8	5.5	/	/	/
Clc1ccc(-c2nnc(-c3ccccc3)o2)c(Cl)c1	7.3	58.6*	55.8	-4.2	33.8	-5.2	-77.3
Cc1cccc(Cn2c(NCCO)nc3c2c(=O)n(C)c(=O)n3C)c1	-0.4	52.0*	59.9	18.6	34.7	9.6	19.6*
O=C(Nc1ccc2c(c1)OCO2)c1ccc2c(c1)OCO2	6.5	36.4	70.4	-35.9	/	/	/
Nc1nc(Nc2ccccc2)nc2ccccc12	10.9	57.2*	57.4	-5.7	13.7	-23.0	-91.9
Cc1ccc(C)c(N2CCN(C(=O)CCS(=O)(=O)c3ccc4c(c3)oc(=O)n4C)CC2)c1	-3.9	/	/	/	/	/	/
Cc1ccc(S(=O)(=O)CCC(=O)OCC(=O)c2c[nH]c3ccccc23)cc1	-1.5	-3.3	104.9	7.1	/	/	/
O=C(Nc1cc(C(F)(F)F)ccc1N1CCOCC1)c1cccs1	9.3	-7.1	105.8	8.2	/	/	/
COC(=O)c1ccc(NC(=O)c2ccc(N(C)S(C)(=O)=O)cc2)cc1	-1.7	52.0*	59.1	0.0	39.1	1.6	-7.9
COc1cccc2cc(-c3nnc(-c4ccccc4)o3)c(=O)oc12	4.2	46.2*	63.8	-21.9	31.3	3.3	-66.8
CCCC(=O)N1CCN(c2ccc(NC(=O)c3cc4ccccc4o3)cc2Cl)CC1	0.6	50.3*	60.1	11.7	43.2	2.6	-2.5
Cc1c(C(=O)NC(c2ccccn2)C(F)(F)F)oc2c(F)cccc12 (configuration not stated)	-6.3	/	/	/	/	/	/
Cc1ccc(N(CC(=O)N/N=C/c2cccc(Br)c2)S(C)(=O)=O)cc1	-1.7	-5.6	102.7	4.7	/	/	/
CNC(=O)c1sc2nc(-c3ccc(OC)cc3)cn2c1C	8.8	-2.7	106.2	-71.1	/	/	/
CC(/C=N/Nc1ccc2nncn2n1)=C\c1ccccc1	-4.8	/	/	/	/	/	/
Cc1ccc(C)n1-n1cnc2scc(-c3cccs3)c2c1=O	2.7	0.4	105.3	-0.8	/	/	/
O=C(CSc1nnc(-c2c[nH]c3ccccc23)o1)N1c2ccccc2CCc2ccccc21	5.9	48.6*	63.2	1.3	29.4	1.3	1.9

High-throughput results deposited in PubChem by The Scripps Research Institute Molecular Screening Center.
